# According to ChEMBL document CHEMBL1811844, “Design, synthesis, and biological evaluation of triazolo-pyrimidine derivatives as novel inhibitors of hepatitis B virus surface antigen (HBsAg) secretion” (J Med Chem, 2011):
# Assays:
# Mus musculus [1] = assay: Toxicity in HBV infected transgenic 1.3.32 mouse assessed as change in serum total protein level at 7.9 to 25 mg/kg, po qd for 14 days; format: organism-based; design: dose 7.9-25 mg/kg, route oral; details: in vivo, 336 h
# Procedure, shortened: (§1)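 HBV-transgenic mice (strain 1.3.32), 10 per group, randomised; oral gavage once daily for 14 days at 25 or 7.9 mg/kg in NMP:Solutol HS15/saline vehicle; vehicle-only group. Weighed before the first dose and after 3 days; observed one hour after each dose. Tail-vein blood taken before dosing, at day 7 and at day 14 necropsy, each 3 h post-dose, for serum chemistry.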
# Mus musculus [2] = assay: Acute toxicity in CL57BL/6 mouse assessed as effect on mean corpuscular volume at 25 mg/kg, iv administered as single dose after 24 hrs; format: organism-based; design: dose 25 mg/kg, route intravenous; details: in vivo
# Procedure, shortened: (§2)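 Female C57BL/6 mice, four per group, randomized, each given one tail-vein injection of a 2 mg/mL solution in 1:1 NMP:Solutol HS15 diluted with saline; a vehicle-only group served as control. Mice were watched closely for the first hour and sacrificed at 24 h with necropsy. Whole blood was taken for complete blood counts on an automated haematology analyser.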
# Mus musculus [3] = assay: Acute toxicity in CL57BL/6 mouse assessed as weight loss at 25 mg/kg, iv administered as single dose after 24 hrs; format: organism-based; design: dose 25 mg/kg, route intravenous; details: in vivo
# Procedure, shortened: (§3)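 Female C57BL/6 mice, four per group, randomised; single tail-vein bolus in NMP:Solutol HS15 (1:1) diluted with saline to 2 mg/mL, injected within 10 min of preparation; vehicle-only group. Close observation for the first hour; sacrifice and necropsy at 24 h. Whole-blood complete blood counts and serum chemistry, including total bilirubin and total protein, were measured.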
# Mus musculus [4] = assay: Acute toxicity in CL57BL/6 mouse assessed as effect on mean platelet volume at 25 mg/kg, iv administered as single dose after 24 hrs; format: organism-based; design: dose 25 mg/kg, route intravenous; details: in vivo; procedure, shortened: as §2
# Rattus norvegicus [5] = assay: Volume of distribution at steady state in fasted Sprague-Dawley rat at 5 mg/kg, iv by LC/MS/MS analysis; format: ADME, organism-based; design: dose 5 mg/kg, route intravenous; details: in vivo
# Procedure, shortened: (§4)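 Male Sprague-Dawley rats, 3 per treatment, carried jugular cannulae and were fasted 12 h with water. Compound was formulated at 2 mg/mL in 1:1 NMP:Solutol HS15 diluted with saline. Dosing was 5 mg/kg iv or 25 mg/kg oral gavage. Blood was drawn predose and at 5, 15, 30 min, 1, 3 and 6 h. Plasma was quantified by LC-MS/MS against an 8-point standard curve.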
# Mus musculus [6] = assay: Acute toxicity in CL57BL/6 mouse assessed as effect on red cell distribution width at 25 mg/kg, iv administered as single dose after 24 hrs; format: organism-based; design: dose 25 mg/kg, route intravenous; details: in vivo; procedure, shortened: as §2
# Mus musculus [7] = assay: Acute toxicity in CL57BL/6 mouse assessed as effect on serum phosphorus level at 25 mg/kg, iv administered as single dose after 24 hrs; format: organism-based; design: dose 25 mg/kg, route intravenous; details: in vivo
# Procedure, shortened: as §2, with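 “watched” for “watched closely”, “Serum” for “Whole blood”, “collected and run” for “taken for complete blood counts”, “chemistry and electrolyte” for “haematology”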
# Rattus norvegicus [8] = assay: Oral bioavailability in fasted Sprague-Dawley rat at 25 mg/kg after 6 hrs by LC/MS/MS analysis; format: ADME, organism-based; details: in vivo; procedure, shortened: as §4
# Mus musculus [9] = assay: Acute toxicity in CL57BL/6 mouse assessed as effect on hematocrit at 25 mg/kg, iv administered as single dose after 24 hrs; format: organism-based; design: dose 25 mg/kg, route intravenous; details: in vivo; procedure, shortened: as §2
# Mus musculus [10] = assay: Acute toxicity in CL57BL/6 mouse assessed as effect on serum total protein level at 25 mg/kg, iv administered as single dose after 24 hrs; format: organism-based; design: dose 25 mg/kg, route intravenous; details: in vivo; procedure, shortened: as §3
# Mus musculus [11] = assay: Acute toxicity in CL57BL/6 mouse assessed as effect on white blood cells count at 25 mg/kg, iv administered as single dose after 24 hrs; format: organism-based; design: dose 25 mg/kg, route intravenous; details: in vivo; procedure, shortened: as §3
# Mus musculus [12] = assay: Acute toxicity in CL57BL/6 mouse assessed as effect on mean corpuscular at 25 mg/kg, iv administered as single dose after 24 hrs; format: organism-based; design: dose 25 mg/kg, route intravenous; details: in vivo; procedure, shortened: as §2
# Mus musculus [13] = assay: Acute toxicity in CL57BL/6 mouse assessed as effect on serum total bilirubin level at 25 mg/kg, iv administered as single dose after 24 hrs; format: organism-based; design: dose 25 mg/kg, route intravenous; details: in vivo
# Procedure, shortened: as §2, with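 “watched” for “watched closely”, “Serum” for “Whole blood”, “collected and run” for “taken for complete blood counts”, “chemistry and electrolyte” for “haematology”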
# Mus musculus [14] = assay: Acute toxicity in CL57BL/6 mouse assessed as effect on serum albumin level at 25 mg/kg, iv administered as single dose after 24 hrs; format: organism-based; design: dose 25 mg/kg, route intravenous; details: in vivo
# Procedure, shortened: as §2, with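 “watched” for “watched closely”, “Serum” for “Whole blood”, “collected and run” for “taken for complete blood counts”, “chemistry and electrolyte” for “haematology”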
# Rattus norvegicus [15] = assay: Total body clearance in fasted Sprague-Dawley rat at 5 mg/kg, iv by LC/MS/MS analysis; format: ADME, organism-based; design: dose 5 mg/kg, route intravenous; details: in vivo; procedure, shortened: as §4
# Mus musculus [16] = assay: Acute toxicity in CL57BL/6 mouse assessed as effect on serum Ca2+ level at 25 mg/kg, iv administered as single dose after 24 hrs; format: organism-based; design: dose 25 mg/kg, route intravenous; details: in vivo
# Procedure, shortened: as §2, with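 “watched” for “watched closely”, “Serum” for “Whole blood”, “collected and run” for “taken for complete blood counts”, “chemistry and electrolyte” for “haematology”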
# Mus musculus [17] = assay: Toxicity in HBV infected transgenic 1.3.32 mouse assessed as elevation in serum bilirubin level at 7.9 to 25 mg/kg, po qd for 14 days; format: organism-based; design: dose 7.9-25 mg/kg, route oral; details: in vivo, 336 h; procedure, shortened: as §1
# Mus musculus [18] = assay: Toxicity in HBV infected transgenic 1.3.32 mouse assessed as mortality at 7.9 to 25 mg/kg, po qd for 14 days; format: organism-based; design: dose 7.9-25 mg/kg, route oral; details: in vivo, 336 h; procedure, shortened: as §1
# Mus musculus [19] = assay: Acute toxicity in CL57BL/6 mouse assessed as effect on serum alanine aminotransferase level at 25 mg/kg, iv administered as single dose after 24 hrs; format: organism-based; design: dose 25 mg/kg, route intravenous; details: in vivo
# Procedure, shortened: as §2, with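 “watched” for “watched closely”, “Serum” for “Whole blood”, “collected and run” for “taken for complete blood counts”, “chemistry and electrolyte” for “haematology”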
# Hepatitis B virus = assay: Antiviral activity against adefovir-resistant Hepatitis B virus harboring polymerase N584T mutant in human HepG2 cells assessed as inhibition of HBsAg secretion by ELISA; format: functional, organism-based
# Mus musculus [20] = assay: Toxicity in HBV infected transgenic 1.3.32 mouse assessed as behavioral changes at 7.9 to 25 mg/kg, po qd for 14 days; format: organism-based; design: dose 7.9-25 mg/kg, route oral; details: in vivo, 336 h; procedure, shortened: as §1
# [21] = Cytotoxicity against human HepG2(2.2.15) cells by MTT assay; format: cell-based
# Mus musculus [22] = assay: Acute toxicity in CL57BL/6 mouse assessed as effect on serum globulin level at 25 mg/kg, iv administered as single dose after 24 hrs; format: organism-based; design: dose 25 mg/kg, route intravenous; details: in vivo
# Procedure, shortened: as §2, with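 “watched” for “watched closely”, “Serum” for “Whole blood”, “collected and run” for “taken for complete blood counts”, “chemistry and electrolyte” for “haematology”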
# Mus musculus [23] = assay: Acute toxicity in CL57BL/6 mouse assessed as effect on hemoglobin concentration at 25 mg/kg, iv administered as single dose after 24 hrs; format: organism-based; design: dose 25 mg/kg, route intravenous; details: in vivo; procedure, shortened: as §2
# Mus musculus [24] = assay: Acute toxicity in CL57BL/6 mouse assessed as effect on serum alkaline phosphatase level at 25 mg/kg, iv administered as single dose after 24 hrs; format: organism-based; design: dose 25 mg/kg, route intravenous; details: in vivo
# Procedure, shortened: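 Female C57BL/6 mice, four per group, randomized, each given one tail-vein injection of a 2 mg/mL solution in 1:1 NMP:Solutol HS15 diluted with saline; a vehicle-only group served as control. Serum was collected and run on an automated chemistry and electrolyte analyser.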
# Mus musculus [25] = assay: Acute toxicity in CL57BL/6 mouse assessed as effect on serum K+ level at 25 mg/kg, iv administered as single dose after 24 hrs; format: organism-based; design: dose 25 mg/kg, route intravenous; details: in vivo
# Procedure, shortened: as §2, with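 “watched” for “watched closely”, “Serum” for “Whole blood”, “collected and run” for “taken for complete blood counts”, “chemistry and electrolyte” for “haematology”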
# Mus musculus [26] = assay: Toxicity in HBV infected transgenic 1.3.32 mouse assessed as change in serum phosphorus level at 7.9 to 25 mg/kg, po qd for 14 days; format: organism-based; design: dose 7.9-25 mg/kg, route oral; details: in vivo, 336 h; procedure, shortened: as §1
# Mus musculus [27] = assay: Acute toxicity in CL57BL/6 mouse assessed as effect on red blood cells count at 25 mg/kg, iv administered as single dose after 24 hrs; format: organism-based; design: dose 25 mg/kg, route intravenous; details: in vivo; procedure, shortened: as §2
# Mus musculus [28] = assay: Acute toxicity in CL57BL/6 mouse assessed as effect on serum Na+ level at 25 mg/kg, iv administered as single dose after 24 hrs; format: organism-based; design: dose 25 mg/kg, route intravenous; details: in vivo
# Procedure, shortened: as §2, with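 “watched” for “watched closely”, “Serum” for “Whole blood”, “collected and run” for “taken for complete blood counts”, “chemistry and electrolyte” for “haematology”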
# Mus musculus [29] = assay: Toxicity in HBV infected transgenic 1.3.32 mouse assessed as change in serum Ca2+ level at 7.9 to 25 mg/kg, po qd for 14 days; format: organism-based; design: dose 7.9-25 mg/kg, route oral; details: in vivo, 336 h; procedure, shortened: as §1
# Mus musculus [30] = assay: Acute toxicity in CL57BL/6 mouse assessed as increase in lymphocytes count at 25 mg/kg, iv administered as single dose after 24 hrs; format: organism-based; design: dose 25 mg/kg, route intravenous; details: in vivo; procedure, shortened: as §3
smiles,measurement,setting,value
Fc1cccc(Cl)c1C1CC(c2ccc(Cl)cc2)Nc2ncnn21 (racemic),Activity,Mus musculus [1],Non-toxic
same,Activity,Mus musculus [2],Non-toxic
same,Activity,Mus musculus [3],Non-toxic
same,Activity,Mus musculus [4],Non-toxic
same,Vdss,Rattus norvegicus [5],1.6 L/kg
same,Activity,Mus musculus [6],Non-toxic
same,Activity,Mus musculus [7],Non-toxic
same,F,Rattus norvegicus [8],31%
same,Activity,Mus musculus [9],Non-toxic
same,Activity,Mus musculus [10],Non-toxic
same,Activity,Mus musculus [11],Non-toxic
same,Activity,Mus musculus [12],Non-toxic
same,Activity,Mus musculus [13],Non-toxic
same,Activity,Mus musculus [14],Non-toxic
same,CL,Rattus norvegicus [15],0.7 L/h/kg
same,Activity,Mus musculus [16],Non-toxic
same,Activity,Mus musculus [17],Toxic
same,Activity,Mus musculus [18],Non-toxic
same,Activity,Mus musculus [19],Non-toxic
same,EC50,Hepatitis B virus,5.6 µM
same,Activity,Mus musculus [20],Non-toxic
same,CC50,[21],> 50 µM
same,Activity,Mus musculus [22],Non-toxic
same,Activity,Mus musculus [23],Non-toxic
same,Activity,Mus musculus [24],Non-toxic
same,Activity,Mus musculus [25],Non-toxic
same,Activity,Mus musculus [26],Non-toxic
same,Activity,Mus musculus [27],Non-toxic
same,Activity,Mus musculus [28],Non-toxic
same,Activity,Mus musculus [29],Non-toxic
same,Activity,Mus musculus [30],Toxic
